The values that follow come from ChEMBL document CHEMBL4513216, “Probing the Open Global Health Chemical Diversity Library for Multistage-Active Starting Points for Next-Generation Antimalarials” (ACS Infect Dis, 2020).

This data set is described as follows: Toxicity liver stage against HepG2, at 10uM. The data set is classed as cell-based. Set-up: test concentration 10 uM, cell line HepG2-A16-CD81EGFP. As to conditions: human, HepG2-A16-CD81EGFP cells; read-out: INHIBITION
Put shortly:
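Uninfected HepG2-A16-CD81EGFP cells, 3 × 10^3 per well, 1536-well, plated on prespotted compound at 10 μM final, parasite-free screening media added to match infected plates; puromycin 10 μM positive, DMSO 0.5% negative; run in parallel with 48 h PbLuc assay at 37 °C, 5% CO2; viability by CellTiter-Glo luminescence, normalized to controls.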
With `Cc1nc2cc(O)nn2c(C)c1CCC(=O)NCc1cc(Br)cs1`, the cytotoxicity at 10 µM was -3.04%. Take `Cc1csc(N2CCN(Cc3ccn(C)c(=O)c3)CC2)n1`: the cytotoxicity at 10 µM was found to be 8.08%.

In the case of `Nc1nc2c(c(NCC(c3cccnc3)N3CCOCC3)n1)CCNC2` (centres undefined), the cytotoxicity at 10 µM stood at 9.03%. Consider `CC(C)CC(=O)N1CCC(c2nnc3n2CCCCC3)CC1`, for which the cytotoxicity at 10 µM was -28%. Regarding `CCCc1cc(=O)[nH]c(-c2cccc(CN3CCCCCC3)c2)n1`, the cytotoxicity at 10 µM was -4.09%. With `Cc1nc2c(c(=O)[nH]1)CN(Cc1ccc3c(c1)CCCN3C)CC2`, the cytotoxicity at 10 µM was -3.55%.

Consider `O=C(c1ccsc1)N1C[C@@H]2CCN(C(=O)c3cccc(F)c3)[C@@H]2C1`, for which the cytotoxicity at 10 µM was 1.47%.

As to `O=c1[nH]cnc2c1CCN(S(=O)(=O)c1cccc(OC(F)(F)F)c1)C2`, the cytotoxicity at 10 µM was -2.87%. As to `CC(=O)NCC1CCN(C(=O)NCCc2ccc(Cl)s2)CC1`, the cytotoxicity at 10 µM is -6.19%. As for `c1ccc(CCc2noc(CN3CCC(N4CCSCC4)CC3)n2)cc1`, the figure is -8.01%; as for `Cc1nc(-c2cccc(Cl)c2)n(CC(=O)NCC2CCCO2)c(=O)c1C` (centres undefined), -7.04%; as for `CC(C)c1nc(NS(=O)(=O)c2ccccc2Cl)no1`, 10%.

For the molecule `CC(C)CN1CC[C@@H]2[C@@H]1CCN2S(=O)(=O)c1cccs1`, the cytotoxicity at 10 µM came out at 2.61%. On to `Oc1ccccc1CN1C[C@H](O)C[C@H]1c1nc(Cc2ccccc2)no1`, for which the cytotoxicity at 10 µM is -4.82%. As for `O=C1[C@H]2CN(c3ncc(F)cn3)C[C@H]2CN1CC1CC1`, the cytotoxicity at 10 µM came out at 6.19%. As for `CNS(=O)(=O)CCCN1CCCC1c1cc(C)on1` (centres undefined), the figure is -6.31%; as for `COC(CNC(=O)NCc1c(C)cc(C)[nH]c1=O)c1ccccc1` (centres undefined), -6.12%; as for `CN(CCCOc1ccccc1)C(=O)c1csc(-c2nnc[nH]2)n1`, 10.4%.

As to `CCC1C(=O)NCCN1c1ccnc(C(C)(C)C)n1` (centres undefined), the cytotoxicity at 10 µM was -8.37%. Take `Cc1cc(CN2CC[C@H]3C[C@H](C(=O)N(C)C)O[C@@H]3C2)no1`: the cytotoxicity at 10 µM was -5.53%. As to `Cc1ncc2c(n1)CCN(Cc1nc3ccccc3o1)C2`, the cytotoxicity at 10 µM is 1.66%. `Cc1nc(-c2ccsc2)ccc1C(=O)N(C)CC(F)(F)F`: the cytotoxicity at 10 µM was -1.54%. As for `CNc1cc(C2CCN2c2ncccn2)nc(C)n1` (centres undefined), the figure is 1.72%. Consider `Cc1cc(C)cc(OCC(=O)NC2CCN(S(C)(=O)=O)CC2)c1`, for which the cytotoxicity at 10 µM was -5.72%. Consider `Cc1c(CNS(=O)(=O)c2cccc(COC(C)C)c2)cnn1C`, for which the cytotoxicity at 10 µM amounted to 6.14%. As to `COc1ccc(C(=O)N2CCO[C@H]3[C@H](OCC4CC4)CC[C@@H]32)cc1F`, the cytotoxicity at 10 µM came out at 18.2%. Turning to `O=C1N(Cc2cccc(F)c2)CCC12CCCN(c1ncc(F)cn1)C2` (centres undefined), the cytotoxicity at 10 µM came to 0.797%. On to `CC(C)(C)CN1CCC[C@H]1c1nc(-c2cncnc2N)no1`, for which the cytotoxicity at 10 µM was -3.66%.

On to `CC(C)c1cc(C(=O)NCCCN(C)C)nc(N2CCCC2)n1`, for which the cytotoxicity at 10 µM is 8.49%. Regarding `Cc1nc(NCCC23CCCN2CCC3)cc(C2CCNCC2)n1`, the cytotoxicity at 10 µM worked out at 8.37%. Regarding `Cc1cc(C2CCCN(C(=O)COc3ccc(F)cc3F)C2)n[nH]1` (centres undefined), the cytotoxicity at 10 µM came out at 5.93%. Regarding `CC1CCN(CC2CCN(C(=O)c3c[nH]c4ncccc34)CC2)CC1`, the cytotoxicity at 10 µM stood at 10%. For the molecule `Cn1nccc1C(=O)N1CCCC2(CCN(c3ccsc3)C2=O)C1` (centres undefined), the cytotoxicity at 10 µM is -121%. For the molecule `CS(=O)(=O)N1Cc2ccccc2CC2(CCN(Cc3ccncc3)C2)C1` (centres undefined), the cytotoxicity at 10 µM worked out at 4.59%.

In the case of `Cn1cc(-c2nc(C(=O)N3CCCC3Cn3cccn3)cs2)cn1` (centres undefined), the cytotoxicity at 10 µM is -9.25%. With `CN(CC(=O)NCC(CCO)c1ccccc1)C(=O)OC(C)(C)C` (centres undefined), the cytotoxicity at 10 µM is -6.58%. As for `CSc1ccccc1C(=O)Nc1ccc(OC2CCN(C)CC2)cc1`, the figure is 3.39%; as for `CC(NCc1ccco1)c1nnc2n1CCCC2` (centres undefined), -2.34%; as for `Cc1nc(C)n(C2CCCN(C(=O)COc3ccccc3)C2)n1` (centres undefined), -2.51%. Consider `CC(C)c1cc(C(=O)NCC(O)C2CCOCC2)nn1C(C)(C)C` (centres undefined), for which the cytotoxicity at 10 µM was -9.55%. In the case of `CC(NCc1cnn(C)c1)c1noc(-c2ccc(Cl)cc2)n1` (centres undefined), the cytotoxicity at 10 µM was 3.97%.

Take `COc1cc(CN2CC[C@@]3(CCCO3)[C@@H](O)C2)ccc1F`: the cytotoxicity at 10 µM was -3.14%. Take `Cc1cnn(C2CN(CC(=O)NCC3(c4ccccc4)CC3)C2)c1`: the cytotoxicity at 10 µM was -10.9%. In the case of `COc1ccc(CCNC(=O)c2ccc(=O)n(C)c2)c(Cl)c1`, the cytotoxicity at 10 µM was -10.3%. The same measure for `O=C(O)c1cc(C=Cc2ccc3ccccc3c2)ncn1`: -13.6%. As for `CC(C)N1CCC(c2nccnc2Nc2ncccn2)CC1`, the figure is -23.7%. As for `c1cncc(-c2nnc(C3(c4ccc5c(c4)OCO5)CCOCC3)o2)c1`, the cytotoxicity at 10 µM is 4.02%.

Consider `CN1CCN(Cc2cnc3n2CCN(C(=O)c2ccoc2)C3)CC1`, for which the cytotoxicity at 10 µM is -80.7%. For the molecule `CN1C(=O)CC(C(=O)O)C12CCN(c1ccc3c(n1)CCCC3)CC2` (centres undefined), the cytotoxicity at 10 µM worked out at 2.78%. As for `CN1CCc2ccc(NCc3cccs3)cc2C1=O`, the figure is -4.72%; as for `CCOCc1ccccc1NC(=O)NC1CCN(c2ncccn2)CC1`, -4.78%. Take `O=S(=O)(NCc1ccc(S(=O)(=O)N2CCCC2)s1)c1ccc(Cl)cc1`: the cytotoxicity at 10 µM was -44%.

With `Cc1noc(C2CCN(Cn3cc(Cl)cn3)CC2)n1`, the cytotoxicity at 10 µM is -11.1%.

`CCn1nc(C)c(CN(CCOC)C(=O)c2cnc(C)nc2O)c1C`: the cytotoxicity at 10 µM was -2.27%.

In the case of `O=C(CC1[C@H]2CN(C(=O)c3cccnc3)C[C@@H]12)Nc1cccnc1` (some centres undefined), the cytotoxicity at 10 µM turned out to be 7.37%.

`COc1ccc(S(=O)(=O)N2Cc3c(CN(C)C)nn(C)c3C2)cc1`: the cytotoxicity at 10 µM was 3.94%.

Take `O=C(Nc1cccc(C(F)F)c1)N[C@@H]1C=C[C@H](CO)C1`: the cytotoxicity at 10 µM is -4.81%.

On to `CN(CCO)Cc1cc(=O)n2cc(Br)ccc2n1`, for which the cytotoxicity at 10 µM was -6.69%. For the molecule `Cc1cc(C)nc(C2CCN(C(=O)c3c(C)noc3C)C2)n1` (centres undefined), the cytotoxicity at 10 µM was -4.34%. Take `Cc1cc(C(=O)NC(COCC(C)C)c2ccco2)no1` (centres undefined): the cytotoxicity at 10 µM is -8.71%.

As to `Cc1noc(CN(Cc2ccc3c(c2)OCO3)C2CCCC2)n1`, the cytotoxicity at 10 µM was -5.28%.

`CC(=O)N1CCO[C@H]2[C@H](OCCCn3cccn3)CC[C@@H]21`: the cytotoxicity at 10 µM was determined as 7.16%. As for `c1ccc(COC[C@@H]2CC[C@H]3[C@H](CCN3c3ncccn3)O2)nc1`, the figure is -74.6%. On to `COCC(=O)N1CCC(c2cc(N(C)C)cc(C)n2)CC1`, for which the cytotoxicity at 10 µM stood at 8.6%. As for `Cc1occc1C(=O)N1C[C@@H](C(=O)NCc2ccco2)C[C@H]2OCC[C@H]21`, the figure is 1.08%; as for `O=C(c1cscn1)N1C[C@H](OCc2cccnc2)[C@H]2COC[C@H]21`, -2.07%. For the molecule `CCc1ccc(N2CCC(NS(=O)(=O)N(CC)CC)CC2)cc1`, the cytotoxicity at 10 µM worked out at 0.243%.

Take `CC(C)N1CCC(c2nccnc2Nc2cnccn2)CC1`: the cytotoxicity at 10 µM is 1.44%. As for `c1coc(-c2nc(CN3CCOC(Cn4cccn4)C3)cs2)c1` (centres undefined), the figure is -6.45%; as for `Cc1ccoc1C(=O)N1CC[C@H]2OCC[C@@]2(COCc2ccncc2)C1`, 5.71%; as for `CN(CCC(=O)N1CCc2sccc2C1)Cc1cnn(C)c1`, -18.6%. The same measure for `COCCN(C)C(=O)c1ccccc1-n1cccn1`: -4.57%; for `CC(NCC(=O)NCC(=O)Nc1ccc(F)cc1)c1cccs1` (centres undefined): 6.02%; for `CC(C)C(=O)Nc1ccc2c(c1)ncn2CC(=O)NCCN(C)C`: -9.1%. Regarding `Cn1cc(CN2CC[C@H]3OCC[C@@H](C(=O)Nc4cnccn4)[C@@H]3C2)cn1`, the cytotoxicity at 10 µM was 4.12%.

For `CCc1nnc2n1CCN(Cc1cc(Cl)c3c(c1)OCCCO3)C2`, the cytotoxicity at 10 µM was -5.83%. For the molecule `CNC(=O)[C@@H]1C[C@@H]2CCN(Cc3ccoc3)C[C@H]2O1`, the cytotoxicity at 10 µM is -108%. With `c1cc(C2CCN(c3cncnc3)CC2)ccn1`, the cytotoxicity at 10 µM was determined as 2.58%. As to `CC(Cn1cccn1)NCc1csc2c1CCCC2` (centres undefined), the cytotoxicity at 10 µM is -2.86%. Consider `CC(C)CN1CCN(Cc2nc3ccccc3[nH]2)[C@H]2CS(=O)(=O)C[C@H]21`, for which the cytotoxicity at 10 µM came out at 14.4%. With `CCOc1ccc(CN2CCC(c3ccn[nH]3)C2)cc1CO` (centres undefined), the cytotoxicity at 10 µM came to 0.845%.

For the molecule `CCn1c(CN(C)CC(=O)N(C)C)nc2c(F)cccc21`, the cytotoxicity at 10 µM was -4.36%.

Turning to `CC(=O)N1CCN(c2ncnc3cc4c(cc23)OCCO4)CC1`, the cytotoxicity at 10 µM was determined as 13.4%.

For `Fc1ccc(CN2CC[C@H]3O[C@@H](COCC4CCOCC4)CC[C@H]32)cc1`, the cytotoxicity at 10 µM amounted to 7.64%.

Take `c1cncc(NCCNC2CSCCSC2)c1`: the cytotoxicity at 10 µM is 15.8%. The same measure for `O=c1ccc2c(n1CC1CCOCC1)CCN(Cc1ccoc1)CC2`: -128%; for `CC(c1ccon1)N(C)C(=O)C1CCN(C(=O)C2CCC2)CC1` (centres undefined): 7.13%. As for `CCN(CC)C(=O)[C@@H]1C[C@@H](n2cc(-c3cccc(OC)c3)nn2)CN1`, the figure is -5.98%; as for `O=C(c1ccncc1)N1C[C@H]2CC[C@@H](C1)N(C(=O)C1CCCC1)C2`, 6.77%. For `CC(C)c1nnc(C2CCN(CC(=O)Nc3cccnc3)CC2)o1`, the cytotoxicity at 10 µM is -5.92%.

`O=S(=O)(Nc1cnn(C2CCOCC2)c1)c1c(F)cccc1F`: the cytotoxicity at 10 µM was determined as 13.9%. `CCn1cnnc1CNC(=O)NC(C)C(C)C` (centres undefined): the cytotoxicity at 10 µM was -6.15%. The same measure for `Cc1cnc(N2C[C@@H]3CCN(CC4CC4)C(=O)[C@H]3C2)nc1`: 3.47%; for `CCOc1c(F)cccc1C(=O)N(C)CCn1cccn1`: 3.76%.
